A selection: hits, their analogues and other compounds. The true share with any hit is near 0.7%.
XiGFP reactiv – reactivates the inactive X chromosome in mouse fibroblasts; AID 743238; XiGFP mouse fibroblasts, % GFP-positive cells imaging, 3 d; cells co-treated with 5-aza-dC sensitizer; scaled so ellipticine positive control = 100%; hit rate 0.055% among 360,000; activation, % at 7.58 µM;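 active = mean normalized replicate activation at least 10% and every replicate at or above 10%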
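System: 68-5-11 XiGFP fibroblast line | Buffer or medium: DMEM containing 5-aza-dC | Compound: Single point | Times: Compounds 3 days, fix/stain 15 min at room temperature | Benchmarks: Positive control ellipticine, 6 µM final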
GC-B act – GC-B (human) receptor activation; P20594; hit rate 0.11% among 370,000; activation, % at 10 µM; HEK293-GC-B cells, CNP EC30, cGMP TR-FRET; 0% at EC30 CNP, 100% saturating CNP;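 active = activation at 10 µM reaching about 35% in either raw or pattern-adjusted values, limit read from the data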
CaV13 ICDI inh – Primary screen for inhibitors of IQ motif and Ca2+-dependent inactivation inhibitor domain binding in CACNA1D, Förster resonance energy transfer in living cells, …. HEK cells, CFP/YFP FRET ICDI-IQ, plate reader, 10 min; percent FRET-ratio fall versus neutral wells. inhibition, % at 12.3 µM. hit rate 0.098% among 340,000. AID 743397;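 active = mean replicate inhibition of at least 30% and at least 1% of replicates passing that level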
N-glyco inh – N-linked glycosylation inhibition; D54 ERlucT glycosylation luciferase reporter, 24 h; percent of 100 nM tunicamycin response; reporter increase, % at 12.5 µM; hit rate 0.23% among 360,000;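 active = mean luciferase reporter signal, scaled so untreated is 0 and the glycosylation-blocking control 100, at or above a set limit in every replicate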;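 also: luciferase carries N-glycosylation sites so blocking glycosylation raises the light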
Vif imaging – inhibitors of HIV Vif; HEK293T cells, Vif self-association by quenched fluorescence, imaging, 24 h; inhibition, % at 7.49 µM; hit rate 0.35% among 340,000; AID 602346; in the data active = inhibition above about 50%, passing the limit was not always enough
NPR1 activator – GC-A (human) enzyme activation; P16066; HEK293 GC-A cells, cGMP TR-FRET, EC30 ANP; 0% at EC30 ANP, 100% saturating ANP; activation, % at 10 µM; hit rate 0.14% among 370,000; in the data active = activation above about 40%
Target sequence (P16066 whole entry, looked up): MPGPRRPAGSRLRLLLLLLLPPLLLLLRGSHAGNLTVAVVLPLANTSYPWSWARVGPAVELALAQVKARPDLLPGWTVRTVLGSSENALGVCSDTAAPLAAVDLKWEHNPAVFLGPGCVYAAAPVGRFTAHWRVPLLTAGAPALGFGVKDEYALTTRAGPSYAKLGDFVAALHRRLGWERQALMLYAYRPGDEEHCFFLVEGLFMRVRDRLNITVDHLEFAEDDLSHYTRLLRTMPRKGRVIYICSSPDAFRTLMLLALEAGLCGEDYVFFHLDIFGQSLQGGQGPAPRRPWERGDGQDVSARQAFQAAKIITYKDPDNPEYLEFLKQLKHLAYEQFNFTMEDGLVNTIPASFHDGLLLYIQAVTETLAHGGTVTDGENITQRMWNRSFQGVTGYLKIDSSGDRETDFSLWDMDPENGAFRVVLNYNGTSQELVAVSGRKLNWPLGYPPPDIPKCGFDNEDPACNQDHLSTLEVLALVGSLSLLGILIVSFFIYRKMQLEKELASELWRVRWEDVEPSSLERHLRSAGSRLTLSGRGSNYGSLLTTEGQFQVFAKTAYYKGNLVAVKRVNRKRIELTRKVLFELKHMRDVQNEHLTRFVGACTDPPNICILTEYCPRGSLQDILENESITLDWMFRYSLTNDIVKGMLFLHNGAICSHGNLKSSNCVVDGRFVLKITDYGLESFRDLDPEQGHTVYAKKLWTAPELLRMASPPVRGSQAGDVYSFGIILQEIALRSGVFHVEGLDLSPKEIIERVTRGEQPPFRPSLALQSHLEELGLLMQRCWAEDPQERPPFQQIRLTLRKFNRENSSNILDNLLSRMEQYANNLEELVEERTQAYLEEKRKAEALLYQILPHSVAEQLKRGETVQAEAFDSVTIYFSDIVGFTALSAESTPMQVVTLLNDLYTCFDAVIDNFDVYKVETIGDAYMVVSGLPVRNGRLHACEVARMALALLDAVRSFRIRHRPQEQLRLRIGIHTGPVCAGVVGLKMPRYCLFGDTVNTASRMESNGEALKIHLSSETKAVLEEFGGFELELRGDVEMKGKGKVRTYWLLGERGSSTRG
Of the large screens only hits and unclear results are named; the others gave an inactive call.

CC(=O)c1cccc(-c2ccnc3c2CC(C(=O)NCc2ccccc2)O3)c1 (stereo not drawn)	none
COc1ccc(OC)c(/C=C/c2nc3ccccc3[nH]c2=O)c1	Vif imaging active
CCc1ccc(S(=O)(=O)Nc2ccc(-c3ccc4nnc(C)n4n3)cc2)s1	Vif imaging 70
COC(=O)c1ccc(C)c(NC(=O)CN(c2cc(OC)ccc2OC)S(C)(=O)=O)c1	N-glyco inh 73.6 (no result: XiGFP reactiv)
CC(C)(C)c1ccc(OCC(=O)Nc2ccncc2)c(Br)c1	N-glyco inh 34
COc1ccccc1-c1nc(C(=O)NCC2CCCO2)cc2c1[nH]c1ccccc12 (stereo not drawn)	none (no result: XiGFP reactiv, GC-B act, CaV13 ICDI inh, NPR1 activator)
Cc1ccc(C(=O)Cn2cncn2)cc1	XiGFP reactiv 16.1
CCOc1ccc(NC(=O)/C(C#N)=C\c2ccc(N3CCCC3)c(C)c2)cc1	Vif imaging 54
O=C(C[C@@H]1CC[C@H](NC(=O)Nc2cc(F)ccc2F)[C@H](CO)O1)Nc1ccc(-c2ccccc2)cc1	none (no result: GC-B act, CaV13 ICDI inh, N-glyco inh, Vif imaging, NPR1 activator)
CCN1C=C(C(=O)OC)C(c2cccc(OC)c2OC)C(C(=O)OC)=C1	CaV13 ICDI inh active
COc1ccc(-c2[nH]ncc2N=Nc2ccccc2)cc1	none
O=C(c1ccc(Cl)c(S(=O)(=O)N2CCCCC2)c1)N1CCN(Cc2ccccc2)CC1	N-glyco inh 29
CCN(CC)S(=O)(=O)c1cccc(NC(=O)CN2C(=O)NC3(CCC(C)CC3)C2=O)c1 (stereo not drawn)	N-glyco inh 32
COc1ccc(OC)c(N=c2oc3cc(O)ccc3cc2C(N)=O)c1	NPR1 activator 56.3 (no result: XiGFP reactiv)
CC1CCC2(CC1)NC(=O)N(CC(=O)Nc1cccc(S(=O)(=O)N(C)c3ccccc3)c1)C2=O (stereo not drawn)	none
CCOC(=O)Cc1cc(=O)n2[nH]c(-c3ccccc3)c(-c3ccccc3)c2n1	none
Cn1c(SCC(=O)NCC2CCCO2)ncc(C(=O)Nc2ccc(Cl)cc2)c1=O (stereo not drawn)	NPR1 activator 45.3
Cn1c(=O)c(NCCO)c2c3c(cccc31)C(=O)c1ccccc1-2	none (no result: XiGFP reactiv, CaV13 ICDI inh)
CSc1ccc(CN(C)CC(=O)NCCc2ccccc2)cc1	Vif imaging 69.3
C[C@@H]1CN([C@H](C)CO)C(=O)c2cc(-c3cccnc3)cnc2O[C@@H]1CN(C)C(=O)NC1CCCC1	none (no result: GC-B act, CaV13 ICDI inh, N-glyco inh, Vif imaging, NPR1 activator)
CCCOc1ccc(F)cc1-c1cc(C(=O)Nc2ccc(C(C)C)cc2)[nH]n1	N-glyco inh 55
CCc1cccc(NC(=O)CCS(=O)(=O)c2cc3c(cc2C)NC(=O)CO3)c1	Vif imaging 134.1
CC(=O)Nc1cccc(NC(=O)CSc2ncc(C(=O)Nc3ccccc3)c(=O)n2C)c1	none
CCCOc1ccc(C(=O)NNC(=S)NC(=O)c2ccco2)cc1	CaV13 ICDI inh 35
Cc1noc(C)c1NC(=O)N[C@H]1CC[C@H](CCNC(=O)C2CC2)O[C@@H]1CO	none (no result: GC-B act, CaV13 ICDI inh, N-glyco inh, Vif imaging, NPR1 activator)
CCN(CC)CCNC(=O)C12CC3CC(C)(CC(C)(C3)C1)C2	Vif imaging 68 (no result: XiGFP reactiv, CaV13 ICDI inh)
CCOc1ccc(NC(C)=O)cc1	none
COc1cccc(-c2nc(C(N)=O)c3[nH]c(=O)n(-c4cccc(Cl)c4)c3n2)c1OC	none
Cc1cccc(C(=O)N[C@H](C(=O)Nc2nc3ccccc3[nH]2)C(C)C)c1	Vif imaging 79
CC(=O)c1cccc(-c2ccnc3c2CC(C(=O)NCc2ccc(F)c(F)c2)O3)c1 (stereo not drawn)	CaV13 ICDI inh 43.7, N-glyco inh 34.5
CCN(CC)C(=O)c1sc2nc(-c3cccs3)cc(-c3cccs3)c2c1N	Vif imaging 82.8
Cn1c(=O)c(NC2CCCCC2)c2c3c(cccc31)C(=O)c1ccccc1-2	XiGFP reactiv 116 (no result: Vif imaging)
O=c1[nH]c2ccccc2nc1/C=C/c1ccccc1	CaV13 ICDI inh active
CC(=O)c1cccc(NC(=O)CCS(=O)(=O)c2cc3c(cc2C)NC(=O)CO3)c1	none
O=C(CCN1CCOCC1)NCc1ccccc1	none
O=C(CN1CCOCC1)Nc1ccc(Cl)cc1	none
O=C(C[C@H]1C=C[C@@H](NC(=O)c2ccccc2)[C@@H](CO)O1)NCc1ccc(Oc2ccccc2)cc1	none (no result: GC-B act, CaV13 ICDI inh, N-glyco inh, Vif imaging, NPR1 activator)
COc1ccc(NC(=O)c2cc(-c3cc(F)ccc3OC(C)C)n[nH]2)c(C)c1	GC-B act 61, NPR1 activator 56 (no result: Vif imaging)
CNC[C@H]1Oc2ccc(NS(=O)(=O)c3ccc(F)cc3)cc2CC(=O)N([C@H](C)CO)C[C@@H]1C	none (no result: GC-B act, CaV13 ICDI inh, N-glyco inh, Vif imaging, NPR1 activator)
CC1CN(S(=O)(=O)c2ccc(C(=O)NCCCn3ccnc3)cc2)CC(C)O1 (stereo not drawn)	Vif imaging 52.2
CCC(=O)N(C)C[C@@H]1Oc2cc(-c3ccc(OC)cc3)ccc2S(=O)(=O)N([C@H](C)CO)C[C@H]1C	none (no result: GC-B act, CaV13 ICDI inh, N-glyco inh, Vif imaging, NPR1 activator)
CN(CC(=O)NCCc1ccc(F)cc1)Cc1ccccc1	none
COc1ccc2c3c([nH]c2c1)[C@@H](CO)N(S(=O)(=O)c1cn(C)cn1)CC31CCN(Cc2ccccc2F)CC1	none (no result: GC-B act, CaV13 ICDI inh, N-glyco inh, Vif imaging, NPR1 activator)
Cc1nc2c(N=Nc3ccccc3F)c(N)nn2c(N)c1C#N	NPR1 activator 43
CCOC(=O)Cc1cc(=O)n2[nH]c(C)c(-c3ccccc3)c2n1	GC-B act 43.2 (no result: XiGFP reactiv)
Cc1c(/C=N/NC(=O)c2cccnc2)c2ccccc2n1Cc1ccccc1	NPR1 activator 58
C[C@@H]1CN([C@H](C)CO)C(=O)CCCn2cc(nn2)CO[C@@H]1CN(C)C(=O)Nc1ccccc1C(F)(F)F	none (no result: GC-B act, CaV13 ICDI inh, N-glyco inh, Vif imaging, NPR1 activator)
Brc1ccc(N=NNc2ccccc2)cc1	NPR1 activator 45
Cc1ccc2nc(NC(=O)C3CCCN(S(=O)(=O)c4cccnc4)C3)sc2c1 (stereo not drawn)	NPR1 activator 48
Cc1cc(N2CCN(C)CC2)nc2ccc(NC(=S)NCCN3CCc4ccccc4C3)cc12	XiGFP reactiv 49
CCCN1[C@H](C(=O)NC2CCCC2)[C@@H](CO)[C@@H]2Cn3c(ccc(-c4cccnc4)c3=O)[C@@H]21	none (no result: GC-B act, CaV13 ICDI inh, N-glyco inh, Vif imaging, NPR1 activator)
